The record followed here is article PMC11960622 (RSC Advances, 2025).

Structures are written as SMILES.

One experiment concerns A549 cells. Briefly: MTT cytotoxicity assay, A549. It is filed as cell-based. The settings on record: for IC50: Homo sapiens, A549, 72 h, read-out: IC50 A549; for fold more toxic to A549 cells than VERO normal cells: selectivity VERO/A549. Put shortly: (§1)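 ATCC cells in RPMI 1640 with 10% heat-inactivated FBS and penicillin/streptomycin, 37 °C, 5% CO2. Trypsinized cells seeded at 1000–2000 per well, grown 24 h, then exposed 72 h to free or Cs/PVA-nanogel-loaded test compound (0.1, 10, 100, 1000 μM). MTT 2 h, formazan dissolved in acidified isopropanol, A570 read. Viability expressed versus control; IC50 derived.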

A further experiment deals with HCT116 cells. Briefly: MTT cytotoxicity assay, HCT116. The experiment is classed as cell-based. The settings on record: for IC50: Homo sapiens, HCT-116, 72 h, read-out: IC50 HCT116; for fold more toxic to HCT-116 cells than normal VERO cells: selectivity VERO/HCT-116. For orientation: Tetrazolium dyes change colour on reduction, which living cells bring about.
The next experiment deals with HepG2 cells. Briefly: MTT cytotoxicity assay, HepG2. It is filed as cell-based. Conditions: for IC50: Homo sapiens, HepG2, 72 h, read-out: IC50 HepG2; for fold toxic to HepG-2 cells than ordinary VERO cells: selectivity VERO/HepG-2. The procedure, abridged:
as §1

The next experiment deals with MCF-7 cells. The experiment can be described thus: MTT cytotoxicity assay, MCF-7. It is filed as cell-based. The settings on record: for IC50: Homo sapiens, MCF7, 72 h, read-out: IC50 MCF-7; for fold more toxic to MCF-7 cells than ordinary VERO cells: selectivity VERO/MCF-7. Put shortly:
as §1

Another experiment relates to calf thymus DNA. The experiment can be described thus: DNA/methyl green assay. The settings on record: read-out: DNA binding IC50; methyl green displacement, 24 h, pH 7.5. The procedure, abridged:
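Calf thymus DNA (10 mg) and methyl green (20 mg) in 100 mL 0.05 M Tris–HCl pH 7.5 with 7.5 mM MgSO4, stirred 24 h at 37 °C. Ethanol solutions of test compounds at 10, 100 and 1000 μM were dried under vacuum in wells, then complex added. Incubated at room temperature in the dark; A642.5–645 read at 24 h, normalized to untreated complex; IC50 fitted. Doxorubicin control.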

A further experiment has as its target topo-II enzyme. The experiment can be described thus: In vitro topoisomerase II inhibitory activity. It is filed as biochemical. Conditions: read-out: Topo-II assay IC50.

With `NC1=NC(=NS(=O)(=O)c2ccc(N)cc2)NC(=O)C1N=Nc1ccccc1C(=O)O` (stereo not drawn) [Compound 4, 2-((4-Amino-2-(((4-aminophenyl)sulfonyl)imino)-6-oxo-1,2,5,6-tetrahydropyrimidin-5-yl)diazenyl)-benzoic acid], the IC50 in the experiment on A549 cells is 5.5 ± 0.5 µM; in the experiment on HCT116 cells, 9.77 ± 1.1 µM; with HepG2 cells it was 7.12 ± 0.5 µM; in the experiment on MCF-7 cells, 7.85 ± 0.5 µM; in the experiment on calf thymus DNA it was 36 ± 3.5 µM; on topo-II enzyme, 1.2 ± 0.4 µM. Also, in the experiment with A549 cells, the “fold more toxic to A549 cells than VERO normal cells” value is 10.44 fold. Besides, in the experiment with HCT116 cells, the “fold more toxic to HCT-116 cells than normal VERO cells” value was determined as 5.88 fold. In addition, the “fold toxic to HepG-2 cells than ordinary VERO cells” value (“fold toxic” below) in the experiment on HepG2 cells is 8.07 fold. Further, the “fold more toxic to MCF-7 cells than ordinary VERO cells” value in the experiment with MCF-7 cells turned out to be 7.32 fold.
With `COc1cccc2c1C(=O)c1c(O)c3c(c(O)c1C2=O)C[C@@](O)(C(=O)CO)C[C@@H]3O[C@H]1C[C@H](N)[C@H](O)[C@H](C)O1` [Doxorubicin, reference compound], the IC50 came to 8.54 ± 0.8 µM with A549 cells, 31.3 ± 1.8 µM in the experiment with calf thymus DNA and 0.94 ± 0.4 µM at topo-II enzyme.
With `NC1=NN(c2ccc([N+](=O)[O-])cc2[N+](=O)[O-])C(=O)C1N=Nc1ccccc1C(=O)O` (stereo not drawn) [Compound 3, 2-((3-Amino-1-(2,4-dinitrophenyl)-5-oxo-4,5-dihydro-1H-pyrazol-4-yl)diazenyl)benzoic acid], the IC50 in the experiment on A549 cells was 6.1 ± 0.5 µM; with HCT116 cells, 11 ± 1.1 µM; with HepG2 cells it was 8.95 ± 0.5 µM; in the experiment with MCF-7 cells, 8.65 ± 0.8 µM; in the experiment with calf thymus DNA, 38.6 ± 3.8 µM; on topo-II enzyme, 1.49 ± 0.4 µM. The “fold more toxic to A549 cells than VERO normal cells” value in the experiment with A549 cells was 8.92 fold. Also, in the experiment with HCT116 cells, the “fold more toxic to HCT-116 cells than normal VERO cells” value was determined as 4.95 fold. For the same compound, in the experiment on HepG2 cells, the “fold toxic” value is 6.08 fold. In the experiment on MCF-7 cells, the “fold more toxic to MCF-7 cells than ordinary VERO cells” value is listed as 6.29 fold.
`NC1=NN(C(=O)C=Cc2ccccc2)C(=O)C1N=Nc1ccccc1C(=O)O` (stereo not drawn) [Compound 2, 2-((3-Amino-1-cinnamoyl-5-oxo-4,5-dihydro-1H-pyrazol-4-yl)diazenyl)benzoic acid]: the IC50 in the experiment with A549 cells stood at 6.3 ± 0.5 µM; in the experiment on HCT116 cells, 10.6 ± 1.5 µM; in the experiment with HepG2 cells, 8.8 ± 0.5 µM; in the experiment with MCF-7 cells it was 8.3 ± 0.5 µM; in the experiment on calf thymus DNA, 37 ± 3.9 µM; at topo-II enzyme, 1.31 ± 0.4 µM. Moreover, the “fold more toxic to A549 cells than VERO normal cells” value with A549 cells is given as 9.48 fold. For the same compound, the “fold more toxic to HCT-116 cells than normal VERO cells” value in the experiment with HCT116 cells came out at 5.63 fold. Further, the “fold toxic” value with HepG2 cells is reported as 6.78 fold. Besides, the “fold more toxic to MCF-7 cells than ordinary VERO cells” value with MCF-7 cells was 7.19 fold.

Usually IC50 stands for the concentration needed to halve the response being measured.
